Results reported in paper PMC5469413 (Journal of immunology (Baltimore, Md. : 1950), 2017).

How the values were obtained:
[1] = tested on: Staphylococcus epidermis; assay: Bacterial killing assay with recombinant whole IFN-β; format: cell-based; settings: incubated with IFN-β (Fig. S1)
Procedure, shortened: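 Overnight cultures subcultured to mid-log (OD₆₀₀=0.4), washed in sterile PBS and renormalised to OD₆₀₀=0.4. Bacteria resuspended in assay medium and incubated with recombinant whole IFN-β or vehicle in 100 μl reactions at 37°C with shaking. Ten-fold serial dilutions plated on LB to count surviving CFU.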

[2] = tested on: Escherichia coli; assay: Bacterial killing assay with recombinant whole IFN-β; format: cell-based; settings: increasing doses of IFN-β, 3 hours, CFU
[3] = tested on: S. aureus isogenic mutant lacking the dlt gene (Δdlt); assay: Bacterial killing assay with recombinant whole IFN-β, dlt-deficient strain; format: cell-based, Staphylococcus aureus; settings: increasing concentrations of IFN-β, 3 hours, CFU
[4] = tested on: Staphylococcus aureus; assay: Bacterial killing assay with recombinant whole IFN-β; format: cell-based; settings: 5×10^2 units/ml mIFN-β incubated at 37°C for 60 min, then bacteria 3 hours, CFU
[5] = tested on: gram-negative strains of bacteria; assay: Killing assay with IFN-β helix 4 peptide, gram-negative bacteria; format: cell-based; settings: bacteria 1×10^5/ml, 6 μM mouse helix 4 peptide, 3 hours, 37°C, CFU (Fig. 6I)

Question: Which results are given for “mIFN-β: recombinant whole mouse IFN-β (PBL Interferon)”?
Answer: killing of Staphylococcus epidermis [1]: observed killing; inhibitory or killing effect on Escherichia coli [2]: did not observe any inhibitory or killing effect; killing of Δdlt S. aureus compared to WT [3]: increased killing of Δdlt bacteria compared to WT; killing of S. aureus after pre-incubation at 37°C [4]: killing was not lost; antimicrobial activity against gram-negative bacteria [5]: significantly less effective
